ChEMBL document CHEMBL4177770, “Discovery of MK-6169, a Potent Pan-Genotype Hepatitis C Virus NS5A Inhibitor with Optimized Activity against Common Resistance-Associated Substitutions” (J Med Chem, 2018)
Numbering of substitutions follows the chain as printed.

Key:
[1] = biological target: T1, Nonstructural protein 5A (Hepatitis C virus) (UniProt Q5L478); assay: Inhibition of NS5A in HCV genotype 1a infected in HuH7 replicon cells assessed as decrease in viral replication after 3 days by RT-PCR method; assay type: cell-based; details: Hepatitis C virus subtype 1a
T1 sequence (whole entry): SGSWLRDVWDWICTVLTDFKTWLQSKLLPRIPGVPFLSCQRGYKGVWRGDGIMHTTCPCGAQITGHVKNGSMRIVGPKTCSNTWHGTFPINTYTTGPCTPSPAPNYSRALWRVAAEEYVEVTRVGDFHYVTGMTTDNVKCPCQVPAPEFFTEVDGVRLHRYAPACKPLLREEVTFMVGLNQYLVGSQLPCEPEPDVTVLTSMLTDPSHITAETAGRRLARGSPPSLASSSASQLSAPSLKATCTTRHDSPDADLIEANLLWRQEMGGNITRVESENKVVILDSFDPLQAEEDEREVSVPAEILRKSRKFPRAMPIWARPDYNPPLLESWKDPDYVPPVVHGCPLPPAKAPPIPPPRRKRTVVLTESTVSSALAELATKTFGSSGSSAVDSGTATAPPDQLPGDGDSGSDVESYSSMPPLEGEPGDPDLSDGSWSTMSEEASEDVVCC

[2] = biological target: T1, Nonstructural protein 5A (Hepatitis C virus); assay: Inhibition of NS5A in HCV genotype 1b infected in HuH7 replicon cells assessed as decrease in viral replication after 3 days by RT-PCR method; assay type: cell-based; details: Hepatitis C virus subtype 1b
[3] = biological target: T1, Nonstructural protein 5A (Hepatitis C virus); assay: Inhibition of NS5A L31M mutant in HCV genotype 2b infected in HuH7 replicon cells assessed as decrease in viral replication after 3 days by RT-PCR method; assay type: cell-based; details: Hepatitis C virus subtype 2b
[4] = biological target: T1, Nonstructural protein 5A (Hepatitis C virus); assay: Inhibition of NS5A in HCV genotype 3a infected in HuH7 replicon cells assessed as decrease in viral replication after 3 days by RT-PCR method; assay type: cell-based; details: Hepatitis C virus subtype 3a
[5] = biological target: T1, Nonstructural protein 5A (Hepatitis C virus); assay: Inhibition of NS5A in HCV genotype 4a infected in HuH7 replicon cells assessed as decrease in viral replication after 3 days by RT-PCR method; assay type: cell-based; details: Hepatitis C virus subtype 4a
[6] = test system: T2, Nonstructural protein 5A (Hepatitis C virus), Q5L478 [Y93H]; assay: Inhibition of NS5A Y93H mutant in HCV genotype 1a infected in HuH7 replicon cells assessed as decrease in viral replication after 3 days by RT-PCR method; assay type: cell-based; details: Hepatitis C virus subtype 1a
T2 sequence (whole entry): T1 sequence (whole entry) with Y93H

[7] = biological target: T1, Nonstructural protein 5A (Hepatitis C virus); assay: Inhibition of NS5A L31V mutant in HCV genotype 1a infected in HuH7 replicon cells assessed as decrease in viral replication after 3 days by RT-PCR method; assay type: cell-based; details: Hepatitis C virus subtype 1a
[8] = Half life in Wistar Han rat at 2 mg/kg, iv by LC/MS method; assay type: ADME, organism-based; details: in vivo
Method in brief: (§1)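 Male Wistar Han rats, two per group, dosed IV at 2 mg/kg in 60% PEG200. Plasma was obtained by centrifuging the blood, and compound concentrations were measured by LC/MS.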

[9] = Half life in Beagle dog at 1 mg/kg, iv by LC/MS method; assay type: ADME, organism-based, Canis lupus familiaris; details: in vivo
Method in brief: (§2)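 Beagle dogs, two animals per group, dosed IV at 1 mg/kg in 60% PEG200. Plasma was prepared from collected blood by centrifugation, and compound was quantified by LC/MS.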

[10] = Clearance in Wistar Han rat at 2 mg/kg, iv by LC/MS method; assay type: ADME, organism-based; details: in vivo; method in brief: as §1
[11] = Clearance in Beagle dog at 1 mg/kg, iv by LC/MS method; assay type: ADME, organism-based, Canis lupus familiaris; details: in vivo; method in brief: as §2
[12] = AUC in Wistar Han rat at 10 mg/kg, po by LC/MS method; assay type: ADME, organism-based; details: in vivo
Method in brief: (§3)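 Male Wistar Han rats, two per dosing group, dosed orally at 10 mg/kg in 10% TWEEN. Plasma was separated from collected blood by centrifugation and analysed by LC/MS.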

[13] = AUC in Beagle dog at 5 mg/kg, po by LC/MS method; assay type: ADME, organism-based, Canis lupus familiaris; details: in vivo
Method in brief: (§4)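 Beagle dogs, two animals per dosing group. Oral dose was given in 10% TWEEN. Blood was collected and spun to plasma, and plasma compound levels were measured by LC/MS.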

[14] = Cmax in Wistar Han rat at 10 mg/kg, po by LC/MS method; assay type: ADME, organism-based; parameters: dose 10 mg/kg, route oral; details: in vivo; method in brief: as §3
[15] = Cmax in Beagle dog at 5 mg/kg, po by LC/MS method; assay type: ADME, organism-based, Canis lupus familiaris; parameters: dose 5 mg/kg, route oral; details: in vivo; method in brief: as §4
[16] = Drug level in Wistar Han rat at 10 mg/kg, po measured at 24 hrs by LC/MS method; assay type: ADME, organism-based; details: in vivo, read-out: Drug uptake; method in brief: as §3
[17] = Drug level in Beagle dog at 5 mg/kg, po measured at 24 hrs by LC/MS method; assay type: ADME, organism-based, Canis lupus familiaris; details: in vivo, read-out: Drug uptake; method in brief: as §4
[18] = Oral bioavailability in Wistar Han rat at 10 mg/kg by LC/MS method; assay type: ADME, organism-based; details: in vivo; method in brief: as §3
[19] = Oral bioavailability in Beagle dog at 5 mg/kg by LC/MS method; assay type: ADME, organism-based, Canis lupus familiaris; details: in vivo; method in brief: as §4
[20] = Tmax in Wistar Han rat at 10 mg/kg, po by LC/MS method; assay type: ADME, organism-based; details: in vivo; method in brief: as §3
[21] = MRT in Wistar Han rat at 10 mg/kg, po by LC/MS method; assay type: ADME, organism-based; details: in vivo; method in brief: as §3
[22] = AUC in Wistar Han rat at 100 mg/kg, po by LC/MS method; assay type: ADME, organism-based; details: in vivo
Method in brief: (§5)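 Single rising oral dose study in fed male Wistar Han rats, dosed PO in 10% TWEEN at the indicated doses. Plasma was obtained by centrifuging the blood, and compound levels were determined by LC/MS.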

[23] = Cmax in Wistar Han rat at 100 mg/kg, po by LC/MS method; assay type: ADME, organism-based; parameters: dose 100 mg/kg, route oral; details: in vivo; method in brief: as §5
[24] = Drug level in Wistar Han rat at 100 mg/kg, po measured at 24 hrs by LC/MS method; assay type: ADME, organism-based; details: in vivo, read-out: Drug uptake; method in brief: as §5
[25] = Tmax in Wistar Han rat at 100 mg/kg, po by LC/MS method; assay type: ADME, organism-based; details: in vivo; method in brief: as §5
[26] = MRT in Wistar Han rat at 100 mg/kg, po by LC/MS method; assay type: ADME, organism-based; details: in vivo; method in brief: as §5
[27] = AUC in Wistar Han rat at 300 mg/kg, po by LC/MS method; assay type: ADME, organism-based; details: in vivo; method in brief: as §5
[28] = Cmax in Wistar Han rat at 300 mg/kg, po by LC/MS method; assay type: ADME, organism-based; parameters: dose 300 mg/kg, route oral; details: in vivo; method in brief: as §5
[29] = Drug level in Wistar Han rat at 300 mg/kg, po measured at 24 hrs by LC/MS method; assay type: ADME, organism-based; details: in vivo, read-out: Drug uptake; method in brief: as §5
[30] = Tmax in Wistar Han rat at 300 mg/kg, po by LC/MS method; assay type: ADME, organism-based; details: in vivo; method in brief: as §5
[31] = MRT in Wistar Han rat at 300 mg/kg, po by LC/MS method; assay type: ADME, organism-based; details: in vivo; method in brief: as §5
[32] = test system: Hepatitis C virus subtype 1a; assay: Resistance ratio of EC90 for NS5A L31V mutant in HCV genotype 1a infected in HuH7 replicon cells to EC90 for NS5A in HCV genotype 1a infected in HuH7 replicon cells; assay type: cell-based
[33] = test system: Hepatitis C virus subtype 1a; assay: Resistance ratio of EC90 for NS5A Y93H mutant in HCV genotype 1a infected in HuH7 replicon cells to EC90 for NS5A in HCV genotype 1a infected in HuH7 replicon cells; assay type: cell-based
[34] = Resistance ratio of EC90 for NS5A in HCV genotype 1b infected in HuH7 replicon cells to EC90 for NS5A in HCV genotype 1a infected in HuH7 replicon cells; assay type: cell-based
[35] = Resistance ratio of EC90 for NS5A L31M mutant in HCV genotype 2b infected in HuH7 replicon cells to EC90 for NS5A in HCV genotype 1a infected in HuH7 replicon cells; assay type: cell-based
[36] = Resistance ratio of EC90 for NS5A in HCV genotype 3a infected in HuH7 replicon cells to EC90 for NS5A in HCV genotype 1a infected in HuH7 replicon cells; assay type: cell-based
[37] = Resistance ratio of EC90 for NS5A in HCV genotype 4a infected in HuH7 replicon cells to EC90 for NS5A in HCV genotype 1a infected in HuH7 replicon cells; assay type: cell-based

COC(=O)N[C@H](C(=O)N1CCC[C@H]1c1ncc(-c2cc(F)c3c(c2)O[C@@H](c2ccc(C4CC4)s2)n2c-3cc3cc(-c4cnc([C@@H]5CCCN5C(=O)[C@@H](NC(=O)OC)C5C[C@@H](C)O[C@@H](C)C5)[nH]4)ccc32)[nH]1)C(C)C (stereo partly drawn)
EC90 [1]: 4 pM
EC90 [2]: 4 pM
EC90 [3]: 25 pM
EC90 [4]: 8 pM
EC90 [5]: 7 pM
EC90 [6]: 27 pM
EC90 [7]: 5 pM
half-life [8]: 5.1 h
half-life [9]: 7.2 h
clearance [10]: 11 mL/min/kg
clearance [11]: 3 mL/min/kg
AUC [12]: 0.33 to 0.92 µM·h
AUC [13]: 2.42 µM·h
Cmax [14]: 67 to 80 nM
Cmax [15]: 330 nM
concentration at 24 h [16]: 3 to 5 nM
concentration at 24 h [17]: 11 nM
bioavailability [18]: 5.9%
bioavailability [19]: 8.5%
Tmax [20]: 4 h
MRT [21]: 9 h
AUC [22]: 1.95 µM·h
Cmax [23]: 220 nM
concentration at 24 h [24]: 27 nM
Tmax [25]: 2 h
MRT [26]: 17 h
AUC [27]: 4.08 µM·h
Cmax [28]: 390 nM
concentration at 24 h [29]: 40 nM
Tmax [30]: 6 h
MRT [31]: 11 h

COC(=O)N[C@H](C(=O)N1CCC[C@H]1c1ncc(-c2cc(F)c3c(c2)O[C@@H](c2cc4c(s2)CCC4)n2c-3cc3cc(-c4cnc([C@@H]5CCCN5C(=O)[C@@H](NC(=O)OC)C5CCOCC5)[nH]4)ccc32)[nH]1)C(C)C
EC90 [1]: 5 pM
EC90 [2]: 5 pM
EC90 [3]: 64 pM
EC90 [4]: 22 pM
EC90 [5]: 4 pM
EC90 [6]: 39 pM
EC90 [7]: 13 pM
Ratio [32]: < 10
Ratio [33]: < 10
Ratio [34]: < 10
Ratio [35]: < 10
Ratio [36]: < 10
Ratio [37]: < 10

COC(=O)N[C@H](C(=O)N1CCC[C@H]1c1ncc(-c2cc(F)c3c(c2)O[C@@H](c2ccc(C(F)F)s2)n2c-3cc3cc(-c4cnc([C@@H]5CCCN5C(=O)[C@@H](NC(=O)OC)C5CCOCC5)[nH]4)ccc32)[nH]1)C(C)C
EC90 [1]: 4 pM
EC90 [2]: 6 pM
EC90 [3]: 16 pM
EC90 [4]: 10 pM
EC90 [5]: 4 pM
EC90 [6]: 15 pM
EC90 [7]: 5 pM
Ratio [32]: < 10
Ratio [33]: < 10
Ratio [34]: < 10
Ratio [35]: < 10
Ratio [36]: < 10
Ratio [37]: < 10

CCCc1ccc([C@@H]2Oc3cc(-c4cnc([C@@H]5CCCN5C(=O)[C@@H](NC(=O)OC)C(C)C)[nH]4)cc(F)c3-c3cc4cc(-c5cnc([C@@H]6CCCN6C(=O)[C@@H](NC(=O)OC)C6CCOCC6)[nH]5)ccc4n32)s1
EC90 [1]: 2 pM
EC90 [2]: 6 pM
EC90 [3]: 12 pM
EC90 [4]: 5 pM
EC90 [5]: 2 pM
EC90 [6]: 9 pM
EC90 [7]: 3 pM
Ratio [32]: < 10
Ratio [33]: < 10
Ratio [34]: < 10
Ratio [35]: < 10
Ratio [36]: < 10
Ratio [37]: < 10

COC(=O)N[C@H](C(=O)N1CCC[C@H]1c1ncc(-c2cc(F)c3c(c2)O[C@@H](c2ccc4c(c2)OCCC4)n2c-3cc3cc(-c4cnc([C@@H]5CCCN5C(=O)[C@@H](NC(=O)OC)C5CCOCC5)[nH]4)ccc32)[nH]1)C(C)C
EC90 [1]: 4 pM
EC90 [2]: 6 pM
EC90 [3]: 19 pM
EC90 [4]: 8 pM
EC90 [5]: 7 pM
EC90 [6]: 35 pM
EC90 [7]: 5 pM
half-life [8]: 3.2 h
clearance [10]: 11 mL/min/kg
AUC [12]: 0.13 µM·h
Cmax [14]: 32 nM
bioavailability [18]: 0.8%
Ratio [32]: < 10
Ratio [33]: < 10
Ratio [34]: < 10
Ratio [35]: < 10
Ratio [36]: < 10
Ratio [37]: < 10
